“And” between values parts separate entries of the source, which are not always exact repeats. Identical values can stand only once.
Legend:
[1] = system: HEK-293T; assay: Multiplex assay against HEK293T; assay type: toxicity, cell-based; conditions: human
Summary of the method: (§1)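 Live cells were stained at seeding with Hoechst33342, BioTracker Green Microtubule Cytoskeleton Dye, MitoTracker Red and Annexin V Alexa Fluor 680, then imaged on a CQ1 microscope at 37°C and 5% CO2 after compound addition. CellPathfinder machine-learning gating split cells into Hoechst high-intensity objects or normal cells. Normal cells were split into healthy, pyknosed or fragmented nuclei, and pyknosed cells into mitotic or apoptotic. Tubulin, mitochondrial-mass and membrane-permeability phenotypes are per cents of healthy-nucleus cells.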

[2] = system: Fibroblast; assay: Multiplex assay against human fibroblast; assay type: toxicity, cell-based; summary of the method: as §1
[3] = 24 h, 1 µM, compound concentration 1 uM
[4] = 24 h, 10 µM, compound concentration 10 uM
[5] = 48 h, 1 µM, compound concentration 1 uM
[6] = 48 h, 10 µM, compound concentration 10 uM
[7] = 12 h, 1 µM, compound concentration 1 uM
[8] = 12 h, 10 µM, compound concentration 10 uM

CC(C)COc1ccc(CNC(=O)N(Cc2ccc(F)cc2)C2CCN(C)CC2)cc1 [PIMAVANSERIN]
Total Cell Count [1, 3]: 553 and 394 | Population Apoptotic (%) [1, 4]: 81% and 84% | Population Fragmented Nuclei (%) [1, 4]: 10% and 12% | Population Healthy Nuclei (%) [1, 4]: 57% and 54% | Population Hoechst High Intensity Objects (%) [1, 4]: 27% and 34% | Population Membrane Permeable-Phenotype (%) [1, 4]: 0% | Population Mitochondria Different-Phenotype (%) [1, 4]: 94% and 100% | Population Mitotic Cells (%) [1, 4]: 18% and 15% | Population Normal (%) [1, 4]: 72% and 65% | Population Pyknosed Nuclei (%) [1, 4]: 31% and 32% | Population Tubulin-Different-Phenotype (%) [1, 4]: 77% and 69% | Total Cell Count [1, 4]: 285 and 215 | Population Apoptotic (%) [1, 5]: 27% and 48% | Population Fragmented Nuclei (%) [1, 5]: 13% and 9% | Population Healthy Nuclei (%) [1, 5]: 77% and 84% | Population Hoechst High Intensity Objects (%) [1, 5]: 5% | Population Membrane Permeable-Phenotype (%) [1, 5]: 1% and 0% | Population Mitochondria Different-Phenotype (%) [1, 5]: 31% and 33% | Population Mitotic Cells (%) [1, 5]: 72% and 51% | Population Normal (%) [1, 5]: 94% | Population Pyknosed Nuclei (%) [1, 5]: 8% and 6% | Population Tubulin-Different-Phenotype (%) [1, 5]: 33% and 21% | Total Cell Count [1, 5]: 869 and 601 | Population Apoptotic (%) [1, 6]: 75% and 61% | Population Fragmented Nuclei (%) [1, 6]: 29% and 31% | Population Healthy Nuclei (%) [1, 6]: 30% | Population Hoechst High Intensity Objects (%) [1, 6]: 52% and 60% | Population Membrane Permeable-Phenotype (%) [1, 6]: 0% | Population Mitochondria Different-Phenotype (%) [1, 6]: 88% and 92% | Population Mitotic Cells (%) [1, 6]: 24% and 38% | Population Normal (%) [1, 6]: 47% and 40% | Population Pyknosed Nuclei (%) [1, 6]: 40% and 37% | Population Tubulin-Different-Phenotype (%) [1, 6]: 58% and 64% | Total Cell Count [1, 6]: 235 and 205 | Population Apoptotic (%) [2, 7]: 65% and 61% | Population Fragmented Nuclei (%) [2, 7]: 24% and 40% | Population Healthy Nuclei (%) [2, 7]: 62% and 42% | Population Hoechst High Intensity Objects (%) [2, 7]: 0% and 1% | Population Membrane Permeable-Phenotype (%) [2, 7]: 0% and 7% | Population Mitochondria Different-Phenotype (%) [2, 7]: 12% and 4% | Population Mitotic Cells (%) [2, 7]: 34% and 38% | Population Normal (%) [2, 7]: 100% and 98% | Population Pyknosed Nuclei (%) [2, 7]: 12% and 16% | Population Tubulin-Different-Phenotype (%) [2, 7]: 35% and 82% | Total Cell Count [2, 7]: 179 and 160 | Population Apoptotic (%) [2, 8]: 56% and 51% | Population Fragmented Nuclei (%) [2, 8]: 18% and 31% | Population Healthy Nuclei (%) [2, 8]: 65% and 42% | Population Hoechst High Intensity Objects (%) [2, 8]: 1% and 4% | Population Membrane Permeable-Phenotype (%) [2, 8]: 0% and 2% | Population Mitochondria Different-Phenotype (%) [2, 8]: 42% and 32% | Population Mitotic Cells (%) [2, 8]: 43% and 48% | Population Normal (%) [2, 8]: 98% and 95% | Population Pyknosed Nuclei (%) [2, 8]: 16% and 26% | Population Tubulin-Different-Phenotype (%) [2, 8]: 93% and 81% | Total Cell Count [2, 8]: 185 | Population Apoptotic (%) [2, 3]: 60% and 52% | Population Fragmented Nuclei (%) [2, 3]: 21% and 39% | Population Healthy Nuclei (%) [2, 3]: 65% and 46% | Population Hoechst High Intensity Objects (%) [2, 3]: 2% | Population Membrane Permeable-Phenotype (%) [2, 3]: 1% and 4% | Population Mitochondria Different-Phenotype (%) [2, 3]: 5% and 9% | Population Mitotic Cells (%) [2, 3]: 39% and 47% | Population Normal (%) [2, 3]: 97% | Population Pyknosed Nuclei (%) [2, 3]: 12% and 13% | Population Tubulin-Different-Phenotype (%) [2, 3]: 47% and 76% | Total Cell Count [2, 3]: 186 and 157 | Population Apoptotic (%) [2, 4]: 83% and 69% | Population Fragmented Nuclei (%) [2, 4]: 13% and 27% | Population Healthy Nuclei (%) [2, 4]: 67% and 50% | Population Hoechst High Intensity Objects (%) [2, 4]: 4% and 8% | Population Membrane Permeable-Phenotype (%) [2, 4]: 0% and 3% | Population Mitochondria Different-Phenotype (%) [2, 4]: 41% and 38% | Population Mitotic Cells (%) [2, 4]: 16% and 30% | Population Normal (%) [2, 4]: 95% and 91% | Population Pyknosed Nuclei (%) [2, 4]: 18% and 21% | Population Tubulin-Different-Phenotype (%) [2, 4]: 92% and 96% | Total Cell Count [2, 4]: 170 and 167 | Population Apoptotic (%) [2, 5]: 88% and 52% | Population Fragmented Nuclei (%) [2, 5]: 27% and 44% | Population Healthy Nuclei (%) [2, 5]: 62% and 44% | Population Hoechst High Intensity Objects (%) [2, 5]: 3% and 5% | Population Membrane Permeable-Phenotype (%) [2, 5]: 1% and 4% | Population Mitochondria Different-Phenotype (%) [2, 5]: 3% and 12% | Population Normal (%) [2, 5]: 96% and 94% | Population Pyknosed Nuclei (%) [2, 5]: 9% and 10% | Population Tubulin-Different-Phenotype (%) [2, 5]: 45% and 64% | Total Cell Count [2, 5]: 204 and 167 | Population Apoptotic (%) [2, 6]: 92% and 75% | Population Fragmented Nuclei (%) [2, 6]: 15% and 30% | Population Healthy Nuclei (%) [2, 6]: 67% and 53% | Population Hoechst High Intensity Objects (%) [2, 6]: 12% and 6% | Population Membrane Permeable-Phenotype (%) [2, 6]: 0% and 3% | Population Mitochondria Different-Phenotype (%) [2, 6]: 44% and 41% | Population Normal (%) [2, 6]: 87% and 93% | Population Pyknosed Nuclei (%) [2, 6]: 17% and 16% | Population Tubulin-Different-Phenotype (%) [2, 6]: 91% and 92% | Total Cell Count [2, 6]: 163 and 159
